Laboratory results published in ChEMBL document CHEMBL1157373, “Dual targeting of DNA gyrase and topoisomerase IV: target interactions of heteroaryl isothiazolones in Staphylococcus aureus” (Antimicrob Agents Chemother, 2007).
Converted amounts (≈) assume the structure as drawn.

Columns and labels:
Staphylococcus aureus [1] = assay: Antibacterial activity against Staphylococcus aureus ACH-0201 isolate with gyrA Ser84Leu, Glu88Val and grlA Ser80Phe, Ala116Val mutant after 24 hrs by broth microdilution method; type: functional
Staphylococcus aureus [2] = assay: Antibacterial activity against Staphylococcus aureus ACH-0126 isolate with gyrA Ser84Leu and grlA Ser80Phe mutant after 24 hrs by broth microdilution method; type: functional
Staphylococcus aureus [3] = assay: (§1) Antibacterial activity against Staphylococcus aureus ACH-0129 isolate with gyrA Ser84Leu, Glu88Val and grlA Ser80Phe, Ala116Val mutant after 24 hrs by broth microdilution method; type: functional
Staphylococcus aureus [4] = assay: Antibacterial activity against Staphylococcus aureus ACH-0192 isolate with gyrA Ser84Leu and grlA Ser80Phe, Ala116Val mutant after 24 hrs by broth microdilution method; type: functional
Staphylococcus aureus [5] = assay: Antibacterial activity against Staphylococcus aureus ACH-0203 isolate with gyrA Ser84Leu and grlA Ser80Phe, Ala116Val mutant after 24 hrs by broth microdilution method; type: functional
In short: (§2)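 Broth microdilution per CLSI guidelines. MIC taken as the lowest concentration preventing visible growth at 24 h. Each MIC determined at least twice.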

Staphylococcus aureus [6] = assay: Antibacterial activity against Staphylococcus aureus ACH-0206 isolate with gyrA Ser84Leu mutant after 24 hrs by broth microdilution method; type: functional; in short: as §2
Staphylococcus aureus [7] = assay: Antibacterial activity against Staphylococcus aureus ACH-0231 isolate with gyrA Ser84Leu, Glu88Lys and grlA Ser80Tyr, Glu84Gly mutant after 24 hrs by broth microdilution method; type: functional
Staphylococcus aureus [8] = assay: Antibacterial activity against Staphylococcus aureus ACH-0141 isolate with gyrA Ser84Leu, Glu88Val and grlA Ser80Phe, Ala116Val mutant after 24 hrs by broth microdilution method; type: functional
Staphylococcus aureus [9] = assay: Antibacterial activity against Staphylococcus aureus ATCC 700699 isolate with gyrA Ser84Leu, Glu409Lys and grlA Ser80Phe mutant after 24 hrs by broth microdilution method; type: functional; details: ATCC 700699, 24 h
Staphylococcus aureus [10] = assay: Antibacterial activity against Staphylococcus aureus BSA643 isolate with gyrA Ser84Leu and grlA Ser80Tyr, Glu84Gly mutant after 24 hrs by broth microdilution method; type: functional
Staphylococcus aureus [11] = assay: Antibacterial activity against Staphylococcus aureus ACH-0216 isolate with grlA Ser80Phe mutant after 24 hrs by broth microdilution method; type: functional; in short: as §2
Staphylococcus aureus [12] = assay: Antibacterial activity against Staphylococcus aureus NY2746 isolate with gyrA Ser84Leu and grlA Ser80Phe mutant after 24 hrs by broth microdilution method; type: functional
Staphylococcus aureus [13] = assay: Antibacterial activity against Staphylococcus aureus BSA678 isolate with gyrA Ser84Leu, Ser85Pro and grlA Ser80Phe, Glu84Lys mutant after 24 hrs by broth microdilution method
Staphylococcus aureus [14] = assay: Antibacterial activity against Staphylococcus aureus ACH-0218 isolate with grlA Glu84Lys mutant after 24 hrs by broth microdilution method; type: functional; in short: as §2
Staphylococcus aureus [15] = assay: Antibacterial activity against Staphylococcus aureus ATCC 29213 after 24 hrs by broth microdilution method; type: functional; details: ATCC 29213, 24 h; in short: as §2
Staphylococcus aureus [16] = assay: Antibacterial activity against Staphylococcus aureus ACH-0204 isolate with gyrA Ser84Leu mutant after 24 hrs by broth microdilution method; type: functional; in short: as §2
Staphylococcus aureus [17] = assay: Antibacterial activity against Staphylococcus aureus ACH-0186 isolate with gyrA Ser84Leu and grlA Ser80Phe, Ala116Val mutant after 24 hrs by broth microdilution method; type: functional
Staphylococcus aureus [18] = assay: Antibacterial activity against Staphylococcus aureus ATCC 33591 isolate after 24 hrs by broth microdilution method; type: functional; details: ATCC 33591, 24 h; in short: as §2
Staphylococcus aureus [19] = assay: as §1; type: functional; remark: listed apart in the source
Staphylococcus aureus [20] = assay: Antibacterial activity against Staphylococcus aureus ACH-0210 isolate with gyrA Ser84Leu and grlA Ser80Phe mutant after 24 hrs by broth microdilution method; type: functional
Staphylococcus aureus [21] = assay: Antibacterial activity against Staphylococcus aureus ACH-0221 isolate with gyrA Ser84Leu mutant after 24 hrs by broth microdilution method; type: functional; in short: as §2

Cc1cc(-c2cc3c(cc2F)c(=O)c2c(=O)[nH]sc2n3C2CC2)ccn1
MIC (Staphylococcus aureus [1]): 8 µg/mL (≈ 21.8 µM)
MIC (Staphylococcus aureus [2]): 0.5 µg/mL (≈ 1.36 µM)
MIC (Staphylococcus aureus [3]): 4 µg/mL (≈ 10.9 µM)
MIC (Staphylococcus aureus [4]): 2 µg/mL (≈ 5.44 µM)
MIC (Staphylococcus aureus [5]): 2 µg/mL (≈ 5.44 µM)
MIC (Staphylococcus aureus [6]): 0.03 µg/mL (≈ 0.0817 µM)
MIC (Staphylococcus aureus [7]): 16 µg/mL (≈ 43.5 µM)
MIC (Staphylococcus aureus [8]): 16 µg/mL (≈ 43.5 µM)
MIC (Staphylococcus aureus [9]): 0.25 µg/mL (≈ 0.68 µM)
MIC (Staphylococcus aureus [10]): 0.25 µg/mL (≈ 0.68 µM)
MIC (Staphylococcus aureus [11]): 0.016 µg/mL (≈ 0.0435 µM)
MIC (Staphylococcus aureus [12]): 0.5 µg/mL (≈ 1.36 µM)
MIC (Staphylococcus aureus [13]): 4 µg/mL (≈ 10.9 µM)
MIC (Staphylococcus aureus [14]): 0.08 µg/mL (≈ 0.218 µM)
MIC (Staphylococcus aureus [15]): 0.008 µg/mL (≈ 0.0218 µM)
MIC (Staphylococcus aureus [16]): 0.03 µg/mL (≈ 0.0817 µM)
MIC (Staphylococcus aureus [17]): 0.5 µg/mL (≈ 1.36 µM)
MIC (Staphylococcus aureus [18]): 0.004 µg/mL (≈ 0.0109 µM)
MIC (Staphylococcus aureus [19]): 4 µg/mL (≈ 10.9 µM)
MIC (Staphylococcus aureus [20]): 0.5 µg/mL (≈ 1.36 µM)
MIC (Staphylococcus aureus [21]): 0.03 µg/mL (≈ 0.0817 µM)
